Experimental data taken from ChEMBL document CHEMBL2150863, “Synthesis pharmacological evaluation and docking studies of pyrimidine derivatives” (Eur J Med Chem, 2012).
Converted amounts (≈) assume the structure as drawn.

What was measured:
Pseudomonas aeruginosa = experiment: Antibacterial activity against Pseudomonas aeruginosa MTCC 424 after 24 hrs by tube dilution method; format: functional; settings: MTCC 424, 24 h
Summary of the method: (§1)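 Tube dilution in Mueller-Hinton broth at pH 7.4. Two-fold serial dilutions from 1000 to 0.97 in 10% DMSO, with a DMSO-only inoculated control. Inoculum matched visually to a McFarland standard of about 1.5 × 10⁸ cells/mL. Incubation at 37 ± 1 °C for 24 h. MIC is the lowest concentration giving no growth; duplicate determinations, averaged.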

Aspergillus niger = experiment: Antifungal activity against Aspergillus niger MTCC 282 after 48 hrs by tube dilution method; format: functional; settings: MTCC 282, 48 h
Summary of the method: (§2)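 Tube dilution in Sabouraud dextrose broth at pH 7.4. Two-fold serial dilutions from 1000 to 0.97 in 10% DMSO, with a solvent control. Inoculum matched visually to a McFarland standard of about 1.5 × 10⁸ cells/mL. Incubation at 25 ± 1 °C for 48 h. MIC is the tube showing no fungal growth; duplicate determinations, averaged.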

Bacillus subtilis = experiment: Antibacterial activity against Bacillus subtilis MTCC 441 after 24 hrs by tube dilution method; format: functional; settings: MTCC 441, 24 h; summary of the method: as §1
Mus musculus = experiment: Analgesic activity in mouse assessed as inhibition of acetic-acid induced writhing at 10 mg/kg administered 15 mins prior to acetic acid-challenge measured for 15 mins relative to vehicle-treated control; format: functional
Summary of the method: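 Mice, at least six per group. Test compounds given at 10 mg/kg; acetic acid solution given 15 min later. Writhing is scored as abdominal contractions, trunk twists and hind-limb extensions. Percent inhibition of pain = (1 − Vt/Vc) × 100, where Vt and Vc are mean writhing counts in the treated and control groups.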

Rattus norvegicus [1] = experiment: Antiinflammatory activity in rat assessed as inhibition of carrageenan-induced paw edema at 10 mg/kg, po administered 30 mins prior to carrageenan-challenge after 1 hr relative to vehicle-treated control; format: functional
Summary of the method: (§3)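 Rats of 150–200 g, six per group. Oral dosing at 10 mg/kg as a suspension; controls receive 1% carboxymethylcellulose. After 30 min, 0.1 mL of 1% w/v carrageenan is injected into the left hind paw. Paw volume is measured by mercury displacement. Inhibition = (1 − Vt/Vc) × 100 from edema volumes; mean ± SEM.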

Candida albicans = experiment: Antifungal activity against Candida albicans MTCC 183 after 48 hrs by tube dilution method; format: functional; settings: MTCC 183, 48 h; summary of the method: as §2
Rattus norvegicus [2] = experiment: Antiinflammatory activity in rat assessed as inhibition of carrageenan-induced paw edema at 10 mg/kg, po administered 30 mins prior to carrageenan-challenge after 4 hrs relative to vehicle-treated control; format: functional; summary of the method: as §3
Rattus norvegicus [3] = experiment: Antiinflammatory activity in rat assessed as inhibition of carrageenan-induced paw edema at 10 mg/kg, po administered 30 mins prior to carrageenan-challenge after 2 hrs relative to vehicle-treated control; format: functional; summary of the method: as §3
Rattus norvegicus [4] = experiment: Antiinflammatory activity in rat assessed as inhibition of carrageenan-induced paw edema at 10 mg/kg, po administered 30 mins prior to carrageenan-challenge after 3 hrs relative to vehicle-treated control; format: functional; summary of the method: as §3
Escherichia coli = experiment: Antibacterial activity against Escherichia coli MTCC 4351 after 24 hrs by tube dilution method; format: functional; settings: MTCC 4351, 24 h; summary of the method: as §1
Staphylococcus aureus = experiment: Antibacterial activity against Staphylococcus aureus MTCC 3160 after 24 hrs by tube dilution method; format: functional; settings: MTCC 3160, 24 h; summary of the method: as §1
Rattus norvegicus [5] = experiment: Ulcerogenic activity in Wistar albino rat assessed as ulcer index at 10 mg/kg, ip administered QD for 3 days; format: toxicity, organism-based; set-up: dose 10 mg/kg, route intraperitoneal; settings: in vivo, 72 h
Summary of the method: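 Wistar rats of either sex, 150–200 g, six per group. Given 10 mg/kg ip once daily for 3 days; controls receive 10% v/v Tween 80. Fasted 36 h, then pylorus ligated on day 4. Killed 4 h after ligation; stomach opened along the greater curvature and ulcer index scored; mean ± SEM.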

Row | SMILES | MIC (Pseudomonas aeruginosa) | MIC (Aspergillus niger) | MIC (Bacillus subtilis) | inhibition in vivo at 10 mg/kg (Mus musculus) | inhibition in vivo at 10 mg/kg (Rattus norvegicus [1]) | MIC (Candida albicans) | inhibition in vivo at 10 mg/kg (Rattus norvegicus [2]) | inhibition in vivo at 10 mg/kg (Rattus norvegicus [3]) | inhibition in vivo at 10 mg/kg (Rattus norvegicus [4]) | MIC (Escherichia coli) | MIC (Staphylococcus aureus) | UI (Rattus norvegicus [5])
1 | O=C1N=C(C2C(=O)c3ccccc3C2=O)CC(c2ccccc2O)N1 (stereo not drawn) | 125 µg/mL (≈ 374 µM) | 500 µg/mL (≈ 1500 µM) | 250 µg/mL (≈ 748 µM) | 37% | 24% | 250 µg/mL (≈ 748 µM) | 16% | 22% | 19% | 500 µg/mL (≈ 1500 µM) | 125 µg/mL (≈ 374 µM) | 
2 | COc1ccc2c(c1)c(CC(=O)O)c(C)n2C(=O)c1ccc(Cl)cc1 [INDOMETHACIN] |  |  |  | 55% | 23% |  | 34% | 48% | 39% |  |  | 1.7
3 | O=C1N=C(C2C(=O)c3ccccc3C2=O)CC(c2ccccc2[N+](=O)[O-])N1 (stereo not drawn) | 250 µg/mL (≈ 688 µM) | 500 µg/mL (≈ 1380 µM) | 250 µg/mL (≈ 688 µM) | 35% | 11% | 500 µg/mL (≈ 1380 µM) | 32% | 30% | 26% | 31.2 µg/mL (≈ 85.9 µM) | 125 µg/mL (≈ 344 µM) | 
4 | O=C1N=C(C2C(=O)c3ccccc3C2=O)CC(c2ccc(Cl)cc2)N1 (stereo not drawn) | 62.5 µg/mL (≈ 177 µM) | 125 µg/mL (≈ 354 µM) | 31.2 µg/mL (≈ 88.4 µM) | 44% | 15% | 125 µg/mL (≈ 354 µM) | 34% | 19% | 31% | 125 µg/mL (≈ 354 µM) | 125 µg/mL (≈ 354 µM) | 1.28
5 | O=C1N=C(C2C(=O)c3ccccc3C2=O)CC(/C=C/c2ccccc2)N1 (stereo not drawn) | 250 µg/mL (≈ 726 µM) | 250 µg/mL (≈ 726 µM) | 125 µg/mL (≈ 363 µM) | 16% | 17% | 250 µg/mL (≈ 726 µM) | 16% | 32% | 18% | 125 µg/mL (≈ 363 µM) | 62.5 µg/mL (≈ 181 µM) | 
6 | COc1cc(C2CC(C3C(=O)c4ccccc4C3=O)=NC(=O)N2)ccc1O (stereo not drawn) | 250 µg/mL (≈ 686 µM) | 125 µg/mL (≈ 343 µM) | 250 µg/mL (≈ 686 µM) | 28% | 20% | 250 µg/mL (≈ 686 µM) | 11% | 33% | 26% | 500 µg/mL (≈ 1370 µM) | 125 µg/mL (≈ 343 µM) | 
7 | O=C1N=C(C2C(=O)c3ccccc3C2=O)CC(c2ccc([N+](=O)[O-])cc2)N1 (stereo not drawn) | 250 µg/mL (≈ 688 µM) | 500 µg/mL (≈ 1380 µM) | 250 µg/mL (≈ 688 µM) | 38% | 16% | 500 µg/mL (≈ 1380 µM) | 18% | 26% | 19% | 500 µg/mL (≈ 1380 µM) | 125 µg/mL (≈ 344 µM) | 
